For series [1], the system named is Mus musculus. Briefly: Toxicity in FVB mouse assessed as effect on mean cell volume of red cells at 50 mg/kg, po administered 5 times per week for 2 weeks measured during test (reference value: 43.7 +/- 0.4 microm^3). Particulars: in vivo, 336 h. Details: dose 50 mg/kg, route oral. Format: organism-based. In outline:
(§1)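 8-week-old FVB mice were housed specific-pathogen-free and randomly assigned, n = 3 per group. They received 50 mg/kg compound or vehicle alone by oral gavage, five times weekly for 2 weeks. Body weight and survival were monitored. Differential blood counts came from nonlethal retro-orbital bleeds before study (J-5), during study (J5) and at end point (J12). Values are means ± spread for n = 3.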

Series [2] deals with Mus musculus. Briefly: Toxicity in FVB mouse assessed as effect on number of RBC at 50 mg/kg, po administered 5 times per week for 2 weeks (reference value: 7.7 +/- 0.1 10^6/mm^3). The format is organism-based. Details: dose 50 mg/kg, route oral. Particulars: in vivo, 336 h. Put shortly: as §1
For series [3], the system named is Mus musculus. Briefly: Toxicity in FVB mouse assessed as effect on body weight at 50 mg/kg, po administered 5 times per week for 2 weeks. Particulars: in vivo, 336 h. Details: dose 50 mg/kg, route oral. Format: organism-based. In outline: as §1
In series [4] the test system is Mus musculus. Briefly: Toxicity in FVB mouse assessed as effect on number of platelets at 50 mg/kg, po administered 5 times per week for 2 weeks (reference value: 514 +/- 42.8 10^3/mm^3). The settings on record: in vivo, 336 h. Details: dose 50 mg/kg, route oral. Format: organism-based. In outline:
as §1

Series [5] deals with Mus musculus. Briefly: Toxicity in FVB mouse assessed as effect on mean platelet volume at 50 mg/kg, po administered 5 times per week for 2 weeks measured during test (reference value: 8.4 +/- 0.5 microm^3). Format: organism-based. Details: dose 50 mg/kg, route oral. The settings on record: in vivo, 336 h. Put shortly:
as §1

Another series deals with K562. Briefly: Antiproliferative activity against human K562 cells after 48 hrs by cell titer-glo assay. Format: functional, cell-based. The settings on record: K562, 48 h. In outline: (§2)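 Cells kept in RPMI-1640 with 10% FBS at 37 °C, 5% CO2. 10^4 suspension cells were plated immediately before dosing. Compounds were added at 0.1–100 µM, final 1% DMSO, with DMSO vehicle control, and incubated 48 h. CellTiter-Glo luminescence was read. EC50 is the dose reducing luminescence to 50% of untreated cultures.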
(In general: Cellular ATP, detected with luciferase, serves as a proxy for viable cell number.)

In series [6] the test system is Mus musculus. Briefly: Toxicity in FVB mouse assessed as mortality at 50 mg/kg, po administered 5 times per week for 2 weeks. The format is organism-based. Details: dose 50 mg/kg, route oral. The settings on record: in vivo, 336 h. Put shortly: (§3)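 8-week-old Fvb mice, SPF-housed in ventilated cages with acidified water, randomly assigned (n = 3 per group) to compound or solvent-only vehicle. Dosing was by oral gavage five times weekly for 2 weeks. Survival was monitored with body weight and blood counts during dosing, and deaths were also recorded during the month after treatment stopped.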

Series [7] is described as follows: Therapeutic ratio, EC50 for human PBMC to EC50 for human 937 cells. Particulars: human PBMC versus human 937 cells.
The next series concerns HL-60. Briefly: Antiproliferative activity against human HL60 cells after 48 hrs by cell titer-glo assay. The format is functional, cell-based. Particulars: HL-60, 48 h.
Series [8] addresses T1, Protein deacetylase HDAC6 (Homo sapiens) (UniProt Q9UBN7).
T1 sequence (whole entry): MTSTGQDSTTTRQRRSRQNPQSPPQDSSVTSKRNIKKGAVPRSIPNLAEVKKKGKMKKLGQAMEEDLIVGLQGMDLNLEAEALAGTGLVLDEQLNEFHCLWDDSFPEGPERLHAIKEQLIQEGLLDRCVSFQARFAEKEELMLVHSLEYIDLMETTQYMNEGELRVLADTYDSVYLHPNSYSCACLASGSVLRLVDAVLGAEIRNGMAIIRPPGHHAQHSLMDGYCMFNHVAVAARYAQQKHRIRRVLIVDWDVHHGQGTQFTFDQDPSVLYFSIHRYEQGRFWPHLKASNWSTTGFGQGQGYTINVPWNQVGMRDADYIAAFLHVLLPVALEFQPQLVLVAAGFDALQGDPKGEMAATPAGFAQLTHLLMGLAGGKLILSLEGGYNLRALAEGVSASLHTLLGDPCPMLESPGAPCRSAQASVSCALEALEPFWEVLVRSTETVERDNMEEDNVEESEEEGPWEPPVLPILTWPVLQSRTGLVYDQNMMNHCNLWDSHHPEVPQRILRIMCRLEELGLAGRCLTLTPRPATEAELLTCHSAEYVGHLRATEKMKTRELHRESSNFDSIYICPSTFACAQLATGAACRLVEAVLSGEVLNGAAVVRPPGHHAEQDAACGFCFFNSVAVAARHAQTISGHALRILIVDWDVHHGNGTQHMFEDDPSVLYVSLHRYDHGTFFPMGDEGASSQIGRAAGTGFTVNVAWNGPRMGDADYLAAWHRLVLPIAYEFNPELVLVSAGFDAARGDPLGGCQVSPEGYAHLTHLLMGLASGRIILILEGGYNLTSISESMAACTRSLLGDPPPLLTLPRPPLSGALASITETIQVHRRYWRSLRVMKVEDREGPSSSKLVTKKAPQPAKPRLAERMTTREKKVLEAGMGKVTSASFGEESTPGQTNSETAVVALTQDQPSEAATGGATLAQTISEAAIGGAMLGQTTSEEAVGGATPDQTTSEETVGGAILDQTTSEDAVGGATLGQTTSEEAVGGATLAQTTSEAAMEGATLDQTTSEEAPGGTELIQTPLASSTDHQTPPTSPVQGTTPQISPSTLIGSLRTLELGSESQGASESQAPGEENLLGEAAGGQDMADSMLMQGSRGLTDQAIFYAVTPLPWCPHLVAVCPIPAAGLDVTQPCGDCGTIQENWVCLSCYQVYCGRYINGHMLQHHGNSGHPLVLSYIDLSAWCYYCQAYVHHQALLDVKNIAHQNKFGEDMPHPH
Briefly: Inhibition of recombinant FLAG-tagged HDAC6 assessed as [3H]acetic acid release preincubated for 30 mins measured after 2 hrs by scintillation counting. Put shortly:
(§4)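 FLAG-tagged HDAC1 or HDAC6 was immunopurified from stably expressing cell lines and washed in HDAC buffer (10 mM Tris-HCl pH 8.0, 10 mM NaCl, 10% glycerol). Enzyme was preincubated with inhibitor (1 µM) for 30 min at 4 °C, then given 20 000 cpm [3H]peracetylated H4 peptide for 2 h at 37 °C. The reaction was stopped with acetic acid/HCl, extracted into ethyl acetate, and released [3H]acetate counted by scintillation.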

The test system of series [9] is Mus musculus. Briefly: Toxicity in FVB mouse assessed as effect on mean cell volume of red cells at 50 mg/kg, po administered 5 times per week for 2 weeks (reference value: 43.9 +/- 0.5 microm^3). Particulars: in vivo, 336 h.
Series [10] relates to Mus musculus. Briefly: Toxicity in FVB mouse assessed as effect on mean platelet volume at 50 mg/kg, po administered 5 times per week for 2 weeks (reference value: 8.8 +/- 0.1 microm^3). Details: dose 50 mg/kg, route oral. The format is organism-based. The settings on record: in vivo, 336 h. In outline:
as §1

Series [11] deals with Mus musculus. Briefly: Toxicity in FVB mouse assessed as effect on body weight at 50 mg/kg, po administered 5 times per week for 2 weeks measured during test. The format is organism-based. Details: dose 50 mg/kg, route oral. Particulars: in vivo, 336 h. Put shortly: as §1
The subject of another series is Jurkat. Briefly: Antiproliferative activity against human Jurkat JA16 cells after 48 hrs by cell titer-glo assay. Format: functional, cell-based.
The test system of series [12] is Mus musculus. Briefly: Toxicity in FVB mouse assessed as effect on number of WBC at 50 mg/kg, po administered 5 times per week for 2 weeks (reference value: 9.1 +/- 0.2 10^3/mm^3). Details: dose 50 mg/kg, route oral. The settings on record: in vivo, 336 h. Format: organism-based. In outline: as §1
Series [13] relates to Mus musculus. Briefly: Toxicity in FVB mouse assessed as effect on number of RBC at 50 mg/kg, po administered 5 times per week for 2 weeks measured during test (reference value: 8.1 +/- 0.2 10^6/mm^3). Details: dose 50 mg/kg, route oral. Particulars: in vivo, 336 h. Format: organism-based. Put shortly:
as §1

Series [14] concerns Mus musculus. Briefly: Toxicity in FVB mouse assessed as mortality at 50 mg/kg, po administered 5 times per week for 2 weeks measured up to 1 month. Details: dose 50 mg/kg, route oral. Particulars: in vivo, 336 h. Format: organism-based. In outline: as §3
Series [15] has as its system Mus musculus. Briefly: Toxicity in FVB mouse assessed as effect on hematocrit at 50 mg/kg, po administered 5 times per week for 2 weeks measured during test. The format is organism-based. Details: dose 50 mg/kg, route oral. The settings on record: in vivo, 336 h. In outline:
as §1

Series [16] concerns Mus musculus. Briefly: Toxicity in FVB mouse assessed as effect on hematocrit at 50 mg/kg, po administered 5 times per week for 2 weeks. Format: organism-based. Details: dose 50 mg/kg, route oral. Particulars: in vivo, 336 h. Put shortly:
as §1

Series [17] has as its system Mus musculus. Briefly: Toxicity in FVB mouse assessed as effect on number of WBC at 50 mg/kg, po administered 5 times per week for 2 weeks measured during test (reference value: 9.1 +/- 0.2 10^3/mm^3). Format: organism-based. Details: dose 50 mg/kg, route oral. The settings on record: in vivo, 336 h. Put shortly:
as §1

For series [18], the target named is Histone deacetylase 1 (Homo sapiens) (UniProt Q13547). Briefly: Inhibition of recombinant FLAG-tagged HDAC1 assessed as [3H]acetic acid release preincubated for 30 mins measured after 2 hrs by scintillation counting. Put shortly: as §4
The next series has as its system U-937. Briefly: Antiproliferative activity against human U937 cells after 48 hrs by cell titer-glo assay. Format: functional, cell-based. Particulars: U-937, 48 h. In outline: as §2
A further series has as its system SK-BR-3. Briefly: Antiproliferative activity against human SK-BR-3 cells after 48 hrs by cell titer-glo assay. The format is functional, cell-based. Particulars: SK-BR-3, 48 h.
In another series the test system is HT-29. Briefly: Antiproliferative activity against human HT-29 cells after 48 hrs by cell titer-glo assay. The format is functional, cell-based. The settings on record: HT-29, 48 h.
In series [19] the test system is Mus musculus. Briefly: Toxicity in FVB mouse assessed as effect on number of platelets at 50 mg/kg, po administered 5 times per week for 2 weeks measured during test (reference value: 454 +/- 93 10^3/mm^3). Details: dose 50 mg/kg, route oral. Format: organism-based. The settings on record: in vivo, 336 h. In outline: as §1

The record followed here is ChEMBL document CHEMBL1156940, “Modified cap group suberoylanilide hydroxamic acid histone deacetylase inhibitor derivatives reveal improved selective antileukemic activity” (J Med Chem, 2010).

As a reminder, the EC50 is the concentration giving half of the maximal effect. A higher EC50 goes with lower potency in that assay.

Calls of active or inactive are those of the source. The rule behind the calls is not given here.

Sequence of Histone deacetylase 1 (Homo sapiens) (Q13547 whole entry): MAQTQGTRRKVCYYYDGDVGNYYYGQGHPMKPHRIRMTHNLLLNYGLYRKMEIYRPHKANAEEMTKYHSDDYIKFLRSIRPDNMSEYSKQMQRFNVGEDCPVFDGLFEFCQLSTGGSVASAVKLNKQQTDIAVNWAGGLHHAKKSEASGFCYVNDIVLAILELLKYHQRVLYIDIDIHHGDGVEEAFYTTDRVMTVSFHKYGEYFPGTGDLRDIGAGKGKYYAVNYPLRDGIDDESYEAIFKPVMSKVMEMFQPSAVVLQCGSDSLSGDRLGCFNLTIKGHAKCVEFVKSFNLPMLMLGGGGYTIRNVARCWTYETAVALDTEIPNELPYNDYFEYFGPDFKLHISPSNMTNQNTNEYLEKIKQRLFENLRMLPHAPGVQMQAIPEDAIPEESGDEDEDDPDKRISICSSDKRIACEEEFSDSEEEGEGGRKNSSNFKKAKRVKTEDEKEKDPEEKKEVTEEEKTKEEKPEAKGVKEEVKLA

Take `O=C(CCCCCCC(=O)Nc1ccc(I)cc1)NO`: the Activity is on record as 43.9 um3 in the series with Mus musculus [1]; 6.9 10^6/mm3 with Mus musculus [2]; 97.8% in the series on Mus musculus [3]; 537 10^3/mm3 in the series on Mus musculus [4]; 8.6 um3 in the series with Mus musculus [5]; “Non-toxic” in the series with Mus musculus [6]. Further, the Activity in the series with Mus musculus [9] is on record as 43.7 um3; in the series on Mus musculus [10] it was 8.7 um3; in the series with Mus musculus [11], 99.7%; in the series on Mus musculus [12], 7.5 10^3/mm3; in the series on Mus musculus [13] it was 8.02 10^6/mm3; with Mus musculus [14], “Non-toxic”. Besides, the Activity in the series on Mus musculus [15] is 35.2%; in the series with Mus musculus [16], 30.2%; with Mus musculus [17] it was 7.5 10^3/mm3; with Mus musculus [19], 478.3 10^3/mm3. The EC50 turned out to be 1300 nM in the series with K562; 850 nM in the series on HL-60; 240 nM in the series on Jurkat; 120 nM with U-937; 1100 nM in the series on SK-BR-3; 950 nM with HT-29. The selectivity ratio in series [7] came out at 30. Moreover, the outcome in series [8] and in series [18] was Active.

For the compound `O=C(CCCCCCC(=O)Nc1cc2ccc3cccc4ccc(c1)c2c34)NO`, the 50% effective concentration (EC50) in the series on K562 came to 800 nM; with HL-60, 350 nM; with Jurkat, 180 nM; with U-937 it was 300 nM; in the series on SK-BR-3, 1200 nM; in the series on HT-29, 1400 nM. In addition, the selectivity ratio in [7] amounted to 15. Besides, the result in series [8] and in [18] was Active.

For `O=C(CCCCCCC(=O)Nc1ccccc1)NO` [VORINOSTAT], the Activity with Mus musculus [1] is recorded as 44.1 um3; with Mus musculus [2], 7.6 10^6/mm3; with Mus musculus [3], 96.2%; with Mus musculus [4], 538 10^3/mm3; in the series on Mus musculus [5] it was 7.7 um3; in the series on Mus musculus [6] it was “Non-toxic”. Besides, the Activity in the series on Mus musculus [9] is 44.5 um3; in the series with Mus musculus [10], 8.4 um3; in the series with Mus musculus [11], 94.9%; with Mus musculus [12], 8.3 10^3/mm3; in the series with Mus musculus [13], 8.3 10^6/mm3; with Mus musculus [14], “Non-toxic”. The Activity with Mus musculus [15] is given as 36.5%; in the series with Mus musculus [16], 33.7%; in the series on Mus musculus [17], 5.9 10^3/mm3; with Mus musculus [19], 617 10^3/mm3. The results for the EC50 in the series with K562 and in the series with U-937 were 2200 nM and 820 nM, respectively.
